System: Leishmania amazonensis
Experiment: Antileishmanial activity against Leishmania amazonensis
Format: functional, organism-based
Conditions: not given

Row | Compound | IC50
1 | C=C(C#N)C(O)c1ccc([N+](=O)[O-])cc1 (stereo unspecified) | 7.9 µM

System: Leishmania chagasi
Experiment: Antileishmanial activity against promastigote form of Leishmania chagasi MCAN/BR/99/JP15 after 72 hrs
Format: functional, organism-based, MCAN/BR/99/JP
Conditions: not given
Summary of the method: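 Log-phase promastigotes at 1 × 10^6 parasites/mL were grown at 26 °C in Schneider's Drosophila medium with 20% FBS, with or without a range of adduct concentrations, for 72 h. Glucantime served as the reference drug. Parasites were fixed in isotonic citric acid/NaCl/formalin solution, and growth was counted by light microscopy in a Neubauer chamber. Three independent experiments were run in triplicate.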

Row | Compound | IC50
2 | MEGLUMINE ANTIMONATE | 1620.3 µg/mL

Same assay, conditions: Leishmania chagasi, MCAN/BR/99/JP, 72 h; read-out: IC50

Row | Compound | IC50
3 | C=C(C#N)C(O)c1ccc([N+](=O)[O-])cc1 (stereo unspecified) | 37.4 µM
4 | C=C(C#N)C(O)c1cccnc1 (stereo unspecified) | 36.9 µM
5 | C=C(C#N)C(O)c1ccc(Br)cc1 (stereo unspecified) | 25.2 µM
6 | C=C(C#N)C(O)c1cccc([N+](=O)[O-])c1 (stereo unspecified) | 34.6 µM
7 | C=C(C#N)C(O)c1ccccn1 (stereo unspecified) | 32 µM
8 | C=C(C#N)C(O)c1ccccc1[N+](=O)[O-] (stereo unspecified) | 38.8 µM
9 | C=C(C#N)C(O)c1ccncc1 (stereo unspecified) | 30.1 µM

System: Artemia salina (organism)
Experiment: Toxicity in Artemia salina after 24 hrs
Format: organism-based
Conditions: in vivo
Summary of the method: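 Brine shrimp nauplii hatched in filtered sea water over 48 h (lamp drawing hatched shrimps through a partitioned tank), exposed to compound in DMSO/sea water in tubes for 24 h under light. Dead and surviving shrimps counted; LC50 from concentration versus lethality percentage on a probit scale. Sea water plus DMSO served as control.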

Row | Compound | LC50 at 24 h
10 | C=C(C#N)C(O)c1ccc([N+](=O)[O-])cc1 (stereo unspecified) | 180 µM
11 | C=C(C#N)C(O)c1cccnc1 (stereo unspecified) | 555 µM
12 | C=C(C#N)C(O)c1ccc(Br)cc1 (stereo unspecified) | 130 µM
13 | C=C(C#N)C(O)c1cccc([N+](=O)[O-])c1 (stereo unspecified) | 471 µM
14 | C=C(C#N)C(O)c1ccccn1 (stereo unspecified) | 545 µM
15 | C=C(C#N)C(O)c1ccccc1[N+](=O)[O-] (stereo unspecified) | 430 µM
16 | C=C(C#N)C(O)c1ccncc1 (stereo unspecified) | 443 µM

From ChEMBL document CHEMBL1137673, “Improved synthesis of seven aromatic Baylis-Hillman adducts (BHA): evaluation against Artemia salina Leach. and Leishmania chagasi” (Eur J Med Chem, 2009)
